The values that follow come from ChEMBL document CHEMBL4706638, “Mining Natural Products for Macrocycles to Drug Difficult Targets” (J Med Chem, 2021).

This experiment deals with Keap1/Nrf2 (Homo sapiens, UniProt Q14145). The experiment can be described thus: Inhibition of Nrf2 peptide (KKKKAFFAQLQLDEETGEFL) binding to Keap1 Kelch domain (321 to 609 residues) (unknown origin) assessed as dissociation constant by surface plasmon resonance based inhibition in solution assay. In kind it is protein assay. A digest of the protocol:
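Solution-competition SPR at 20 °C in HBS-P (10 mM HEPES, 150 mM NaCl, 0.05% Tween 20, 1.0 mM TCEP, pH 7.40), 10 µL/min. Nrf2 peptide amine-coupled to CM5 chip (400–600 RU). 25 nM Keap1 Kelch domain (aa321–609) preincubated with compound, injected; initial association slopes (5–15 s) vs compound-free controls give free Keap1. KD by nonlinear regression; mean ± SD of three measurements on distinct samples.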
In general terms: Surface plasmon resonance follows binding to a sensor surface in real time, without labels.

Sequence of Keap1/Nrf2 (Q16236 whole entry, the tested form may be a part): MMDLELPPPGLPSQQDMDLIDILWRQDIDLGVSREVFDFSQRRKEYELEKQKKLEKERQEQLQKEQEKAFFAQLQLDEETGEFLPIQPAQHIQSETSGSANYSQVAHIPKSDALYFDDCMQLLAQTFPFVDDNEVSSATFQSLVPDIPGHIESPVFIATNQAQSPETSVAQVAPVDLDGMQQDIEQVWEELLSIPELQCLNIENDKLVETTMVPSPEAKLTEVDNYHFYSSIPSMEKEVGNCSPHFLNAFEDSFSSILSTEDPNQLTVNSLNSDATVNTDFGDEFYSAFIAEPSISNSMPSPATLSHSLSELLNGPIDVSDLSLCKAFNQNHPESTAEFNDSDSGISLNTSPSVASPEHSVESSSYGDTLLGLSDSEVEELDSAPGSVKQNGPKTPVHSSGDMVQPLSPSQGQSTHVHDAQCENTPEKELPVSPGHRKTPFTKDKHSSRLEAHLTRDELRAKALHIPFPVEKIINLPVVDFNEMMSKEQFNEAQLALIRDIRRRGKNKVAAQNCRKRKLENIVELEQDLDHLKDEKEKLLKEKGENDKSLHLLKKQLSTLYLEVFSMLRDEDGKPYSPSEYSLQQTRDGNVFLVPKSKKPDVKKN
Sequence of Keap1/Nrf2 (Q14145 whole entry, the tested form may be a part): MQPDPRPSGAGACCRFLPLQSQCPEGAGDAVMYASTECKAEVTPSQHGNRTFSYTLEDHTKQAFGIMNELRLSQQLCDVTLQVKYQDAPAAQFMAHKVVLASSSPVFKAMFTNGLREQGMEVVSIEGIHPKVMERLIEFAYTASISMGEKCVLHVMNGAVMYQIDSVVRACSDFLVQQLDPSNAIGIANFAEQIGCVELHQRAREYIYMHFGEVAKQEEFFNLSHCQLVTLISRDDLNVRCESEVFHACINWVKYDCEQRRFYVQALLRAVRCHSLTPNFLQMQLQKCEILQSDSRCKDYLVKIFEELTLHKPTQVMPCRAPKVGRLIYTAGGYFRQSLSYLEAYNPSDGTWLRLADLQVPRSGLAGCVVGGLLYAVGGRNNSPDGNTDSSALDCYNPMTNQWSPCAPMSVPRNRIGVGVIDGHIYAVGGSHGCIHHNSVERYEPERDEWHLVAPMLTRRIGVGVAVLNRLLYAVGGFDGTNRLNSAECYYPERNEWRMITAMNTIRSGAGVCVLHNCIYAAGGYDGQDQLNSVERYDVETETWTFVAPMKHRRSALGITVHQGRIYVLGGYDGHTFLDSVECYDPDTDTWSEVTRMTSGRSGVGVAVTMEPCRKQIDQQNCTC

For orientation: Kd means the free concentration of one partner at which half of the binding sites on the other are occupied at equilibrium, for simple one-to-one binding. With `CNC(=O)[C@H]1CSCc2ccccc2C(=O)OC[C@@H](NC(=O)[C@@H]2CCCN2C(C)=O)C(=O)N1`, the dissociation constant Kd is 209 µM.

Turning to `COC(=O)[C@H]1CSCc2ccccc2C(=O)OC[C@H](NC(=O)[C@@H]2CCCN2C(C)=O)C(=O)N1`, the Kd is > 500 µM.

As to `CCN(CC)C(=O)[C@H]1CSCc2ccccc2C(=O)OC[C@@H](NC(=O)[C@@H]2CCCN2C(C)=O)C(=O)N1`, the Kd was > 500 µM.

As for `COC(=O)[C@H]1CSCc2ccccc2C(=O)OC[C@@H](NC(=O)[C@@H]2CCCN2C(C)=O)C(=O)N1`, the Kd was determined as 237 µM.

As for `CC(=O)N1CCC[C@H]1C(=O)N[C@@H]1CCOC(=O)c2ccccc2CSC[C@H](C(=O)N(C)C)NC1=O`, the Kd was > 500 µM.

Turning to `COC(=O)[C@H]1CSCc2ccccc2C(=O)OC[C@@H](NC(=O)[C@H]2CCCN2C(C)=O)C(=O)N1`, the Kd was > 500 µM.

As for `COC(=O)[C@@H]1CSCc2ccccc2C(=O)OC[C@H](NC(=O)[C@@H]2CCCN2C(C)=O)C(=O)N1`, the Kd is > 500 µM.

As to `CC(=O)N1CCC[C@H]1C(=O)N[C@@H]1COC(=O)c2ccccc2CSC[C@H](C(N)=O)NC1=O`, the Kd is > 500 µM.

As for `CC(=O)N1CCC[C@H]1C(=O)N[C@@H]1COC(=O)c2ccccc2CSC[C@H](C(=O)N(C)C)NC(=O)CNC1=O`, the Kd was > 500 µM.

With `COC(=O)[C@H]1CSCc2ccccc2C(=O)OC[C@@H](NC(=O)[C@@H]2C[C@@H](O)CN2C(C)=O)C(=O)N1`, the equilibrium dissociation constant (Kd) stood at 270 µM.

For the compound `COC(=O)[C@@H]1CSCc2ccccc2C(=O)OC[C@@H](NC(=O)[C@@H]2CCCN2C(C)=O)C(=O)N1`, the Kd was > 500 µM.

Regarding `CSC[C@@H](NC(=O)[C@@H](COC(=O)c1ccccc1)NC(=O)[C@@H]1CCCN1C(C)=O)C(=O)N(C)C`, the Kd was found to be 406 µM.
